Data as given in ChEMBL document CHEMBL4350961, “Discovery of Pyrrolo[3,2- d]pyrimidin-4-one Derivatives as a New Class of Potent and Cell-Active Inhibitors of P300/CBP-Associated Factor Bromodomain” (J Med Chem, 2019).
Calls of active or inactive are those of the source.

What was measured:
[1] = system: Ribosomal protein S6 kinase alpha-1 (Rattus norvegicus), Q63531 [S637N,G697A]; test: Inhibition of recombinant full-length rat Rsk1 S637N/G697A mutant at 10 uM using KKKNRTLSVA as substrate measured after 40 mins in presence of [gamma33P]ATP by scintillation counting method
Sequence of Ribosomal protein S6 kinase alpha-1 (Rattus norvegicus), Q63531 [S637N,G697A] (Q63531 whole entry S637N/G697A): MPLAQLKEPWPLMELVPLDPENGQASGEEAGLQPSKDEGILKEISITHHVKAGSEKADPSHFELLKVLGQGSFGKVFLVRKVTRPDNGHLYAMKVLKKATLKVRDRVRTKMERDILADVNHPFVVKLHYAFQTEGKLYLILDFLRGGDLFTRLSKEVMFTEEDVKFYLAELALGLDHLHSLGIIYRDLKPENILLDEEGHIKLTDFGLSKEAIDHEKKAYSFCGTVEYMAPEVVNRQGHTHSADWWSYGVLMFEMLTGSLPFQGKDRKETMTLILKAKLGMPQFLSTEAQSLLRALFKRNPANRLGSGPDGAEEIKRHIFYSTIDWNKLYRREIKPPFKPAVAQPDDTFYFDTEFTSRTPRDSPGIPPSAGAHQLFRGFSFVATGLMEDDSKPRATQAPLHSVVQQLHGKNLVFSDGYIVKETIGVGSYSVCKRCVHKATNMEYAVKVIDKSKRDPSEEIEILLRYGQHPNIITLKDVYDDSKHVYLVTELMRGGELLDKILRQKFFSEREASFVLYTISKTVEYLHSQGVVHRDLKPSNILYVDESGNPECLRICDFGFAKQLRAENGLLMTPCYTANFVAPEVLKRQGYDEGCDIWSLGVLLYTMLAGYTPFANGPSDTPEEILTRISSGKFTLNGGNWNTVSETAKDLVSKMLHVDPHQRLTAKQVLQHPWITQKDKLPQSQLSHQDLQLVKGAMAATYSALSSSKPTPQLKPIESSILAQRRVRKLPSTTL

[2] = molecular target: Serine/threonine-protein kinase pim-3 (Homo sapiens) (UniProt Q86V86); test: Inhibition of recombinant human Pim3 (2 to end residues) at 10 uM using RSRHSSYPAGT as substrate measured after 40 mins in presence of [gamma33P]ATP by scintillation counting method
[3] = molecular target: Transcription initiation factor TFIID subunit 1 (Homo sapiens) (UniProt P21675); test: Binding affinity to human partial length TAF1 bromodomain 2 (D1521 to D1656 residues) expressed in bacterial expression system at 1 uM by BROMOscan assay
How it was run: (§1)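 BROMOscan bromodomain cross-screen run by an outside service, compound at 1 µM against 32 recombinant bromodomains. Binding given as percent of control.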

[4] = molecular target: PI3-kinase p110-alpha/p85-alpha (Homo sapiens) (UniProt P27986+P42336); test: Inhibition of recombinant full-length human PI3K p110alpha/p85alpha at 10 uM using phosphatidylinositol-4, 5-bisphosphate as substrate measured after 40 mins by fluorescence assay; format: protein-complex assay
[5] = molecular target: Glycogen synthase kinase-3 alpha (Homo sapiens) (UniProt P49840); test: Inhibition of recombinant human GSK3alpha (2 to end residues) at 10 uM using phospho GS2 peptide as substrate measured after 40 mins in presence of [gamma33P]ATP by scintillation counting method
[6] = molecular target: Death-associated protein kinase 3 (Homo sapiens) (UniProt O43293); test: Inhibition of human ZIPK (1 to 290 residues) using KKLNRTLSFAEPG as substrate measured after 40 mins in presence of [gamma33P]ATP by scintillation counting method
Sequence of Death-associated protein kinase 3 (Homo sapiens) (O43293 whole entry, looked up, the tested form may be a part): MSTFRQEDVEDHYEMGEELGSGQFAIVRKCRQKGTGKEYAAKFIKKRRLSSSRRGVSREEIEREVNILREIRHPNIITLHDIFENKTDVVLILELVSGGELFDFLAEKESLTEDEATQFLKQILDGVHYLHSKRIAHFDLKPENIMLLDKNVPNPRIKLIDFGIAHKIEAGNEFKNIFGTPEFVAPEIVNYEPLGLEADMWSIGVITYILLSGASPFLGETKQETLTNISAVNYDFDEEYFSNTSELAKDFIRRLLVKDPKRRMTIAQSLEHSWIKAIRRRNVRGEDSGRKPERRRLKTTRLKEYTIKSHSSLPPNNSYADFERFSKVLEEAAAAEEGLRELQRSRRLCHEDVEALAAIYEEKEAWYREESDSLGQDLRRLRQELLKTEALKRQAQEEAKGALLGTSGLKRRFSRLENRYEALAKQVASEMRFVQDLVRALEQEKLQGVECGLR

[7] = molecular target: Wee1-like protein kinase (Homo sapiens) (UniProt P30291); test: Inhibition of human Wee1 (214 to end residues) using LSNLYHQGKFLQTFCGSPLYRRR as substrate measured after 40 mins in presence of [gamma33P]ATP by scintillation counting method
Sequence of Wee1-like protein kinase (Homo sapiens) (P30291 whole entry, looked up, the tested form may be a part): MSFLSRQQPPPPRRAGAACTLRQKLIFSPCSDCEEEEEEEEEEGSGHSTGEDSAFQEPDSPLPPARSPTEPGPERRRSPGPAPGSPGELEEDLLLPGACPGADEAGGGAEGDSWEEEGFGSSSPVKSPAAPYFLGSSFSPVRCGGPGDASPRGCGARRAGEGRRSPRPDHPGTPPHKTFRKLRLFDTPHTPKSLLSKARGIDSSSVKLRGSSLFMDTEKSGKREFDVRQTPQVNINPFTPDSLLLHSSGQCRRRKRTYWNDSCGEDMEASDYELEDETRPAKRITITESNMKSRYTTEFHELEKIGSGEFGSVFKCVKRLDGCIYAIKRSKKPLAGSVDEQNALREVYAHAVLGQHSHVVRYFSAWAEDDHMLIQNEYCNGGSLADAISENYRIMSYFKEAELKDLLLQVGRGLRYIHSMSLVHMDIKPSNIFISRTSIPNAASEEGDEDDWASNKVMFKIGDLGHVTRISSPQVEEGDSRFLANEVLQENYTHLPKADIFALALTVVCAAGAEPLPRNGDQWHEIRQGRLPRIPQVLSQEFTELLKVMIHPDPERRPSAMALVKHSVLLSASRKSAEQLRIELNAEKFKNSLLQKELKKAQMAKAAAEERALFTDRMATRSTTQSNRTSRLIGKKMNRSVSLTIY

[8] = molecular target: Insulin receptor (Homo sapiens) (UniProt P06213); test: Inhibition of recombinant human IR (1005 to 1310 residues) at 10 uM using KKSRGDYMTMQIG as substrate measured after 40 mins in presence of [gamma33P]ATP by scintillation counting method
[9] = molecular target: Proto-oncogene tyrosine-protein kinase Src (Homo sapiens) (UniProt P12931); test: Inhibition of human Src (1 to 530 residues) using GGEEEEYFELVKKKK as substrate measured after 40 mins in presence of [gamma33P]ATP by scintillation counting method
[10] = molecular target: Serine/threonine-protein kinase PLK3 (Homo sapiens) (UniProt Q9H4B4); test: Inhibition of recombinant human Plk3 (19 to 301 residues) at 10 uM using casein as substrate measured after 40 mins in presence of [gamma33P]ATP by scintillation counting method
[11] = molecular target: Tyrosine-protein kinase Lyn (Homo sapiens) (UniProt P07948); test: Inhibition of recombinant full-length human Lyn at 10 uM using poly(Glu, Tyr) 4:1 as substrate measured after 40 mins in presence of [gamma33P]ATP by scintillation counting method
[12] = molecular target: Serine/threonine-protein kinase ULK2 (Homo sapiens) (UniProt Q8IYT8); test: Inhibition of human ULK2 (1 to 306 residues) using casein as substrate measured after 40 mins in presence of [gamma33P]ATP by scintillation counting method
Sequence of Serine/threonine-protein kinase ULK2 (Homo sapiens) (Q8IYT8 whole entry, the tested form may be a part): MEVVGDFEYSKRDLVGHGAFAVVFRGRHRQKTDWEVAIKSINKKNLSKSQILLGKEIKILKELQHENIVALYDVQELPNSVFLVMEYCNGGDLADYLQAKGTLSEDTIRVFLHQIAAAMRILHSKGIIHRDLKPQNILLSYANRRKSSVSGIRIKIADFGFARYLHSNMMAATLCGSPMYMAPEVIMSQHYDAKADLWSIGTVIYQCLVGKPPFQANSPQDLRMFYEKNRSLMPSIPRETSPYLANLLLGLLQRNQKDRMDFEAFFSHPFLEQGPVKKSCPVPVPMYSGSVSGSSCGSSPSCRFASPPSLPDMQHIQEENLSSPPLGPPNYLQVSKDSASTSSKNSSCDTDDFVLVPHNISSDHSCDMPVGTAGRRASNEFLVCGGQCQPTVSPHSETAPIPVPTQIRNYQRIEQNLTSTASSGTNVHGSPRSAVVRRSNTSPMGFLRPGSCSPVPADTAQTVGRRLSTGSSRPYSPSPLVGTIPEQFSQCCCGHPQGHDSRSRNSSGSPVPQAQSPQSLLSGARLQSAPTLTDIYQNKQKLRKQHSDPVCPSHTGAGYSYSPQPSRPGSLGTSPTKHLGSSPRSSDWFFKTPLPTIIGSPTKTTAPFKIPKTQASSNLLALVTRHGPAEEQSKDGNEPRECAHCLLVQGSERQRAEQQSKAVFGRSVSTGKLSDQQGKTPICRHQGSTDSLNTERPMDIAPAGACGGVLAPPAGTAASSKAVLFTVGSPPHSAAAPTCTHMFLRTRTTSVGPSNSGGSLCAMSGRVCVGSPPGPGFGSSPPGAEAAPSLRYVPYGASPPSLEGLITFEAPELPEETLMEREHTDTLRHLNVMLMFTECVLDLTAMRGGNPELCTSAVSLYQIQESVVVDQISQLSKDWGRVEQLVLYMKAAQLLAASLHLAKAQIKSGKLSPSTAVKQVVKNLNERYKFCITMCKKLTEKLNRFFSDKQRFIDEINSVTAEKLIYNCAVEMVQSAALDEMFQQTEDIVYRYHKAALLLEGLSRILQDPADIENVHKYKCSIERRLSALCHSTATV

[13] = molecular target: Serine/threonine-protein kinase 17B (Homo sapiens) (UniProt O94768); test: Inhibition of recombinant full-length human DRAK2 at 10 uM using KKRPQRRYSNVF as substrate measured after 120 mins in presence of [gamma33P]ATP by scintillation counting method
[14] = molecular target: DNA-dependent protein kinase catalytic subunit (Homo sapiens) (UniProt P78527); test: Inhibition of recombinant full-length human DNA-PK at 10 uM using GST-cMyc-p53 as substrate measured after 40 mins by fluorescence assay
[15] = molecular target: Bromodomain-containing protein 3 (Homo sapiens) (UniProt Q15059); test: Binding affinity to human partial length BRD3 bromodomain 2 (G306 to P416 residues) expressed in bacterial expression system at 1 uM by BROMOscan assay; how it was run: as §1
Sequence of Bromodomain-containing protein 3 (Homo sapiens) (Q15059 2-726 limits assumed): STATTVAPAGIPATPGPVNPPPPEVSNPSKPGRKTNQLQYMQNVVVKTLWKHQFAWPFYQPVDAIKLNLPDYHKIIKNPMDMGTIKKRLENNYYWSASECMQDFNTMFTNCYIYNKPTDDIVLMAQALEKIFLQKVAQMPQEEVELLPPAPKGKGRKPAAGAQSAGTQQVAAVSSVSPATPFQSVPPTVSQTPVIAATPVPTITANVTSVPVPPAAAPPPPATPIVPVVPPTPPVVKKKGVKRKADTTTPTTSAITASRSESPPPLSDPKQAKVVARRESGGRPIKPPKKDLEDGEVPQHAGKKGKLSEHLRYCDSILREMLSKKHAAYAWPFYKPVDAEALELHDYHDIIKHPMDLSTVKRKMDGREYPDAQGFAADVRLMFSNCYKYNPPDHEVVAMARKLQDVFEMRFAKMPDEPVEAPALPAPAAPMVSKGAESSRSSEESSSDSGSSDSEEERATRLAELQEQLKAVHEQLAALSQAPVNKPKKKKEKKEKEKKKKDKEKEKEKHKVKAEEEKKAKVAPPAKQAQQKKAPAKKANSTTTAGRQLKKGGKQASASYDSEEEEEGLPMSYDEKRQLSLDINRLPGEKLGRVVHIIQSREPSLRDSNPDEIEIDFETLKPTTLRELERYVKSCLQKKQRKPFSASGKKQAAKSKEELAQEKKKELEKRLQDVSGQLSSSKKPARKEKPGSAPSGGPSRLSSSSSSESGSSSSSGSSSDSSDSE

[16] = molecular target: Serine/threonine-protein kinase MRCK alpha (Homo sapiens) (UniProt Q5VT25); test: Inhibition of recombinant human MRCKalpha (1 to 473 residues) at 10 uM using KKRNRTLTV as substrate measured after 40 mins in presence of [gamma33P]ATP by scintillation counting method
[17] = molecular target: Protein-tyrosine kinase 6 (Homo sapiens) (UniProt Q13882); test: Inhibition of full-length recombinant human BRK at 10 uM using poly(Glu, Tyr) 4:1 as substrate measured after 40 mins in presence of [gamma33P]ATP by scintillation counting method
Sequence of Protein-tyrosine kinase 6 (Homo sapiens) (Q13882 whole entry, looked up): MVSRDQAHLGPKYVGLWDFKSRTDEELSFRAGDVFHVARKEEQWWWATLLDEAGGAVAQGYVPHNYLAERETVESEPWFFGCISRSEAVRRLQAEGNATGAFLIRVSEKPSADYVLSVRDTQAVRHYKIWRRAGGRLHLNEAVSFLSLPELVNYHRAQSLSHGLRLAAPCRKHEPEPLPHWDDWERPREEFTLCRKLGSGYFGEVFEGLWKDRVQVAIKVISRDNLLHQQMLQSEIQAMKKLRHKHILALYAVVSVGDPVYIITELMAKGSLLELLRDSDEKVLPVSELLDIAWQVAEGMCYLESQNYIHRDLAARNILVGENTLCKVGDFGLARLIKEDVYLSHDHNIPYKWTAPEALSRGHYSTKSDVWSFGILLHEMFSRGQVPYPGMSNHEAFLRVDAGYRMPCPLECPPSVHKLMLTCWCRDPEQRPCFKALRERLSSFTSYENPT
How it was run: (§2)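 Kinase panel of 422 kinases screened by Eurofins KinaseProfiler at a single test-compound concentration of 10 µM.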

[18] = molecular target: Myosin light chain kinase 2, skeletal/cardiac muscle (Homo sapiens) (UniProt Q9H1R3); test: Inhibition of recombinant full-length human MYLK2 at 10 uM using KKLNRTLSFAEPG as substrate measured after 40 mins in presence of [gamma33P]ATP by scintillation counting method
[19] = molecular target: Activin receptor type-1-like (Homo sapiens) (UniProt P37023); test: Inhibition of recombinant human ALK1 (142 to end residues) at 10 uM using casein as substrate measured after 40 mins in presence of [gamma33P]ATP by scintillation counting method
[20] = molecular target: MAP kinase-activated protein kinase 3 (Homo sapiens) (UniProt Q16644); test: Inhibition of recombinant human MAPKAPK3 (2 to end residues) at 10 uM using KKLNRTLSVA as substrate measured after 40 mins in presence of [gamma33P]ATP by scintillation counting method
Sequence of MAP kinase-activated protein kinase 3 (Homo sapiens) (Q16644 whole entry, looked up): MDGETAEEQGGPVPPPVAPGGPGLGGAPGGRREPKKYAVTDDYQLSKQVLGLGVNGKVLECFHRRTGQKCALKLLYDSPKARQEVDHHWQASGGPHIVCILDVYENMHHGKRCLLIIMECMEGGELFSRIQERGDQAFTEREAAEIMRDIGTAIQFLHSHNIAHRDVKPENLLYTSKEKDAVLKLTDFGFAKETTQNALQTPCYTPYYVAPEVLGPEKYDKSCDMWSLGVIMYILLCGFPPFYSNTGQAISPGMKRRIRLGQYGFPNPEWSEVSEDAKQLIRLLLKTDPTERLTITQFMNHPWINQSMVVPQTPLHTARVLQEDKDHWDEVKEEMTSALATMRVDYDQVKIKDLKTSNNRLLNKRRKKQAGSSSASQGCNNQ

[21] = molecular target: Mitogen-activated protein kinase kinase kinase 2 (Homo sapiens) (UniProt Q9Y2U5); test: Inhibition of recombinant full-length human MEKK2 at 10 uM using myelin basic protein as substrate measured after 40 mins in presence of [gamma33P]ATP by scintillation counting method
[22] = molecular target: Receptor-interacting serine/threonine-protein kinase 2 (Homo sapiens) (UniProt O43353); test: Inhibition of human RIPK2 (1 to 299 residues) using myelin basic protein as substrate measured after 120 mins in presence of [gamma33P]ATP by scintillation counting method; how it was run: as §2
[23] = system: RAC-beta serine/threonine-protein kinase (Homo sapiens), P31751 [S474D]; test: Inhibition of recombinant full-length human PKBbeta S474D mutant (120 to end residues) at 10 uM using GRPRTSSFAEGKK as substrate measured after 40 mins in presence of [gamma33P]ATP by scintillation counting method
Sequence of RAC-beta serine/threonine-protein kinase (Homo sapiens), P31751 [S474D] (P31751 whole entry S474D): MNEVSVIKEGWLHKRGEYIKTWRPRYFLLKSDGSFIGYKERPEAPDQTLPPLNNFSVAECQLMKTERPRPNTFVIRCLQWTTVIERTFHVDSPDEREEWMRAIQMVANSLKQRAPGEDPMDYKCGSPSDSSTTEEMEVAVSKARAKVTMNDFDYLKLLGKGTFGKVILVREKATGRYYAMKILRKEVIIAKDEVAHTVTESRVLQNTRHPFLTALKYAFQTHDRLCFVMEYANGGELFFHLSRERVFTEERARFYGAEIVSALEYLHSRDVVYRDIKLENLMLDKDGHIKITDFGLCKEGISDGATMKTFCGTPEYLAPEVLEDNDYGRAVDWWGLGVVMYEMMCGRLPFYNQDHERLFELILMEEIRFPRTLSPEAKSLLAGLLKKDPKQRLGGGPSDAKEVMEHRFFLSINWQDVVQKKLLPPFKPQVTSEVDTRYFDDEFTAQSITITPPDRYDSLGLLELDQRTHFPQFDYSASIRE

[24] = molecular target: Ribosomal protein S6 kinase alpha-4 (Homo sapiens) (UniProt O75676); test: Inhibition of recombinant human MSK2 (2 to end residues) at 10 uM using GRPRTSSFAEGKK as substrate measured after 40 mins in presence of [gamma33P]ATP by scintillation counting method

CN1C[C@H](Nc2nc3cc[nH]c3c(=O)n2C)C[C@H](c2ccc3c(c2)OCCO3)C1
inactive: inhibition [1] | inhibition [2] | Activity [3] | inhibition [4] | inhibition [5] | inhibition [6] | inhibition [7] | inhibition [8] | inhibition [9] | inhibition [10] | inhibition [11] | inhibition [12] | inhibition [13] | inhibition [14] | Activity [15] | inhibition [16] | inhibition [17] | inhibition [18] | inhibition [19] | inhibition [20] | inhibition [21] | inhibition [22] | inhibition [23] | inhibition [24]
